Assay results from different studies.
Each line is one published result; the experiments were not run side by side.
Target: Hormonally up-regulated neu tumor-associated kinase (HUNK, Homo sapiens, UniProt P57058)
One construct used (P57058 1-714): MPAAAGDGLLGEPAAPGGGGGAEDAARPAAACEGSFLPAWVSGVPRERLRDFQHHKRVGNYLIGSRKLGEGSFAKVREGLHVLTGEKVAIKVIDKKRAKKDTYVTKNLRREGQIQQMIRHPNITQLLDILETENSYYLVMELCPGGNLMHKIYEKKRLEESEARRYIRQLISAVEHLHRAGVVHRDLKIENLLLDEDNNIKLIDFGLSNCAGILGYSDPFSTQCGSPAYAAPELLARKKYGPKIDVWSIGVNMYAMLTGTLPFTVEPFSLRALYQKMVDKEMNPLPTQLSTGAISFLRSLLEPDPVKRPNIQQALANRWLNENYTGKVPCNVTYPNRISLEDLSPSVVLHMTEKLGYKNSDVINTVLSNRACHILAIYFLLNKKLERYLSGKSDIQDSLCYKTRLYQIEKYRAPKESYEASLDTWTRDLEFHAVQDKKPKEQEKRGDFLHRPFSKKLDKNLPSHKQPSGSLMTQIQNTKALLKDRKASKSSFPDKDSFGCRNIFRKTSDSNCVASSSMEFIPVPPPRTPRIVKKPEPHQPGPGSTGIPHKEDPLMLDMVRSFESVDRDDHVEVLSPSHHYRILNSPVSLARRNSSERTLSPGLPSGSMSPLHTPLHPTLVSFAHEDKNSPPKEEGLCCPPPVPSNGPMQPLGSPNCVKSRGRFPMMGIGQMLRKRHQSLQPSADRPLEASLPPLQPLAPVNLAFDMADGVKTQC

SMILES	test	conditions	remaining binding [%]
C[C@@H](c1ccc(-n2cnc3c(N)ncnc32)cc1)N1CCc2nn(C)c(Cc3ccccc3)c2C1=O	binding, competition with immobilised ligand	0.1 µM	79
FC(F)(F)Oc1cccc(-c2cnc3ccc(-c4ccncc4)nn23)c1	cell-free assay, competition with immobilised ligand	5 µM	96
O=C(Nc1c[nH]nc1C(=O)NC1CCNCC1)c1cc(F)cc(F)c1	binding, competition with immobilised ligand	1 µM	100
C[C@@H]1CCN(c2nccc(-c3cnn4ncccc34)n2)C1	binding	1 µM	100
C=CC(=O)N1CCC(C(=O)NCC(=O)N2CCN(c3nc(-c4cnc(N)nc4C(F)F)nc(N4CCOCC4)n3)CC2)CC1	binding, competition with immobilised ligand	1 µM	79
N[C@H]1CCN(c2nccc(-c3cnn4ncccc34)n2)C1	binding	1 µM	82
CN([C@@H]1CCc2c(CC(=O)O)c3ccccc3n2C1)S(=O)(=O)c1ccc(F)cc1	cell-free assay, competition with immobilised ligand	1 µM	99
COc1cnc(Nc2cccc(S(N)(=O)=O)c2)nc1N1CCN(c2ccccc2)CC1	binding, competition with immobilised ligand	1 µM	74
CC1=C(C#N)[C@@H](c2ccc3[nH]nc(C)c3c2)C(C#N)=C(c2ccc(Cl)cc2)N1	cell-free assay, competition with immobilised ligand	1 µM	81.4
COc1cnc(Nc2cccc(S(N)(=O)=O)c2)nc1N1CCN(c2ccccc2)C(=O)C1	binding, competition with immobilised ligand	1 µM	100
O=C(c1ccc(Nc2ncc(Cl)c(-c3cc4ccccc4s3)n2)cc1)N1CCC(N2CCCC2)CC1	binding, competition with immobilised ligand	1 µM	100
Nc1ncc2c(n1)-c1c([nH]c3ccc(C#CC4CC4)cc13)CCCC2	binding, competition with immobilised ligand	1 µM	97
O=C(c1ccc(Nc2nccc(-c3cc4ccccc4s3)n2)cc1)N1CCC(N2CCCC2)CC1	binding, competition with immobilised ligand	1 µM	100
Cc1cnn2ncc(-c3ccnc(N(C)C)n3)c2c1	binding	1 µM	100
CCCOc1ccc([C@@H]2[C@@H](C(=O)O)[C@H](c3ccc4c(c3)OCO4)CN2CC(=O)Nc2c(CC)cccc2CC)cc1	cell-free assay, competition with immobilised ligand	1 µM	70
O=C(c1ccc(Nc2ncc(Cl)c(-c3ccc(Cl)s3)n2)cc1)N1CCC(N2CCCC2)CC1	binding, competition with immobilised ligand	1 µM	100
CN(c1ccnc(CNc2nc(Nc3ccc4c(c3)CC(=O)N4)ncc2C(F)(F)F)n1)S(C)(=O)=O	cell-free assay, competition with immobilised ligand	1 µM	100
CN(CCCC(F)(F)F)c1nccc(-c2cnn3ncccc23)n1	binding	1 µM	80
COc1cc(-c2cn(C3CCc4ccccc4N(CC(F)(F)F)C3=O)nn2)ccc1-n1ccc(C)n1 (stereo not shown)	cell-free assay, competition with immobilised ligand	1 µM	100
c1cnn2ncc(-c3ccnc(N4CCC45COC5)n3)c2c1	binding	1 µM	92
O=C(NC[C@@H]1[C@H]2CN(C(=O)OCc3cc(C(F)(F)F)cc(C(F)(F)F)c3)C[C@@H]12)c1ccc2[nH]nnc2c1	cell-free assay, competition with immobilised ligand	1 µM	100
CC1CCCN1c1nccc(-c2cnn3ncccc23)n1 (stereo not shown)	binding	1 µM	100
